Common to all, as to assay type: cell-based
Assay [1] has as its target T1, Sodium channel protein type 9 subunit alpha (Homo sapiens, UniProt Q15858). The assay can be described thus: Inhibition of human Nav1.7 expressed in HEK293 cells assessed as inward peak current by ion-works quattro patch clamp electrophysiology method.
Assay [2] addresses T2, Sodium channel protein type 5 subunit alpha (Homo sapiens, UniProt Q14524). As to the kind of experiment: Inhibition of human Nav1.5 expressed in HEK293 cells assessed as inward peak current by ion-works quattro patch clamp electrophysiology method. Summed up:
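Stable HEK293 line expressing human NaV1.5, recorded by population patch clamp on the IonWorks Quattro.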
(In general: Patch clamp records ionic current or voltage across a cell membrane.)

Assay [3] deals with T1, Sodium channel protein type 9 subunit alpha. The assay can be described thus: Inhibition of human Nav1.7 expressed in HEK293 cells by whole cell patch clamp electrophysiology method.
The target of assay [4] is T2, Sodium channel protein type 5 subunit alpha. The assay can be described thus: Inhibition of human Nav1.5 expressed in HEK293 cells by whole cell patch clamp electrophysiology method. Summed up: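 Stable HEK293 line expressing human NaV1.5, recorded on the PatchXpress 7000A. Percent inhibition versus concentration was pooled from at least 10 cells, with two to three points per concentration. The pooled set was fitted with a four-parameter Hill equation to give a single IC50 curve.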

Positions of bridges follow the written chain, without caps; N, C: chain ends. Non-standard residues stand in square brackets, D forms with d. Residues, ends and D or L forms follow the SMILES beside them. Ala(indol-2-yl) = N[C@@H](Cc1cc2ccccc2[nH]1)C(=O)O; 1Nal = N[C@@H](Cc1cccc2ccccc12)C(=O)O; 2Pal = N[C@@H](Cc1ccccn1)C(=O)O

The results in this text go back to ChEMBL document CHEMBL3797186, “Single Residue Substitutions That Confer Voltage-Gated Sodium Ion Channel Subtype Selectivity in the NaV1.7 Inhibitory Peptide GpTx-1” (J Med Chem, 2016).

T2 sequence (Q14524 whole entry): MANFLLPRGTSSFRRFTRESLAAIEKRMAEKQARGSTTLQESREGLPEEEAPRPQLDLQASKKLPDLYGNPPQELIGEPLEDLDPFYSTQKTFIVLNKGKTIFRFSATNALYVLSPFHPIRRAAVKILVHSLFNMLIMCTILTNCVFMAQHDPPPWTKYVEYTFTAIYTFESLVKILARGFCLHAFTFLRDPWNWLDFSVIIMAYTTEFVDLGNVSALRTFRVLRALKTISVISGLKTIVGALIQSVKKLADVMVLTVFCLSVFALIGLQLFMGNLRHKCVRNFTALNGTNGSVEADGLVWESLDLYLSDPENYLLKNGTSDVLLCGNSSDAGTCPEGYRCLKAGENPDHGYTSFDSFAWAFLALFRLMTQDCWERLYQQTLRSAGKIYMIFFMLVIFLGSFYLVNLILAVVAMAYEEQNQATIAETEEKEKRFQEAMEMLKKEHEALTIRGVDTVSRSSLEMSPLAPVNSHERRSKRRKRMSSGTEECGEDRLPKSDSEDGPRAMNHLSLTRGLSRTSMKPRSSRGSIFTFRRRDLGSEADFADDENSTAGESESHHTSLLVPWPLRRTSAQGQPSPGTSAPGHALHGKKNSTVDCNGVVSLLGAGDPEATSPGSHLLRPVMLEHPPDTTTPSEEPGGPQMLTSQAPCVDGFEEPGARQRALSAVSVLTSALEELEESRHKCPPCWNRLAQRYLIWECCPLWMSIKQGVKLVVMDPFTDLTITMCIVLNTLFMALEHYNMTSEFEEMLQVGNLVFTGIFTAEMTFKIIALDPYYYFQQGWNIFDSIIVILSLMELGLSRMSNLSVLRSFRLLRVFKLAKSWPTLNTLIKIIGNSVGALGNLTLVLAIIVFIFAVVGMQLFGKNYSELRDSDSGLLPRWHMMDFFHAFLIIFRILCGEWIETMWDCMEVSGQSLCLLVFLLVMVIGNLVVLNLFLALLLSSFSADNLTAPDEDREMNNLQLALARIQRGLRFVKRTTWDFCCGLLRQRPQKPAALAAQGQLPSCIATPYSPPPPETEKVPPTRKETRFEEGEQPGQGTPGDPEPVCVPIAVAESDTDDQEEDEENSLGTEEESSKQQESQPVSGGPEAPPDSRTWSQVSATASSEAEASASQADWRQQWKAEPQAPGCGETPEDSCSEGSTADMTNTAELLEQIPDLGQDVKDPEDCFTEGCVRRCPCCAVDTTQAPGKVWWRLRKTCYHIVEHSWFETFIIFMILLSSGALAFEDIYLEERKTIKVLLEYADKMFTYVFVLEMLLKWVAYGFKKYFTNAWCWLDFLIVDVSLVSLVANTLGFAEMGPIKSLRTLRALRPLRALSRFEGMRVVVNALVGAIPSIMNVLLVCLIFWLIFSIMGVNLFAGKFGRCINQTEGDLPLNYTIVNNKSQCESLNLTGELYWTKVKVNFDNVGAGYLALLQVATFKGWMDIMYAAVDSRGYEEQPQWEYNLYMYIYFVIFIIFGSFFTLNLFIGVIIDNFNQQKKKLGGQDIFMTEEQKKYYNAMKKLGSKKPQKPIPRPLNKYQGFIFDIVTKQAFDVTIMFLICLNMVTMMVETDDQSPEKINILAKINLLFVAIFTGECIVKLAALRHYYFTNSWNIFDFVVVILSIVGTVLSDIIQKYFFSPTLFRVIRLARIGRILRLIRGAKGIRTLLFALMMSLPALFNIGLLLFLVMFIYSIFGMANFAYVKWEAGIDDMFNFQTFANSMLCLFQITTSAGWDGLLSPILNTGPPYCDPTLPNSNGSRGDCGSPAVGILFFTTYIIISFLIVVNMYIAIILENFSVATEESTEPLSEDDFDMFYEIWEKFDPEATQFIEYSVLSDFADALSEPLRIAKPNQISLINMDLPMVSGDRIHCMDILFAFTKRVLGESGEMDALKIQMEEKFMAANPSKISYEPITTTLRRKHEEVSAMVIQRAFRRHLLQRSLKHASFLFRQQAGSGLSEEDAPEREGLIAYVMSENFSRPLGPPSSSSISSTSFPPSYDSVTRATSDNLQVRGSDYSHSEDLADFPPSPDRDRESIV
T1 sequence (Q15858 whole entry): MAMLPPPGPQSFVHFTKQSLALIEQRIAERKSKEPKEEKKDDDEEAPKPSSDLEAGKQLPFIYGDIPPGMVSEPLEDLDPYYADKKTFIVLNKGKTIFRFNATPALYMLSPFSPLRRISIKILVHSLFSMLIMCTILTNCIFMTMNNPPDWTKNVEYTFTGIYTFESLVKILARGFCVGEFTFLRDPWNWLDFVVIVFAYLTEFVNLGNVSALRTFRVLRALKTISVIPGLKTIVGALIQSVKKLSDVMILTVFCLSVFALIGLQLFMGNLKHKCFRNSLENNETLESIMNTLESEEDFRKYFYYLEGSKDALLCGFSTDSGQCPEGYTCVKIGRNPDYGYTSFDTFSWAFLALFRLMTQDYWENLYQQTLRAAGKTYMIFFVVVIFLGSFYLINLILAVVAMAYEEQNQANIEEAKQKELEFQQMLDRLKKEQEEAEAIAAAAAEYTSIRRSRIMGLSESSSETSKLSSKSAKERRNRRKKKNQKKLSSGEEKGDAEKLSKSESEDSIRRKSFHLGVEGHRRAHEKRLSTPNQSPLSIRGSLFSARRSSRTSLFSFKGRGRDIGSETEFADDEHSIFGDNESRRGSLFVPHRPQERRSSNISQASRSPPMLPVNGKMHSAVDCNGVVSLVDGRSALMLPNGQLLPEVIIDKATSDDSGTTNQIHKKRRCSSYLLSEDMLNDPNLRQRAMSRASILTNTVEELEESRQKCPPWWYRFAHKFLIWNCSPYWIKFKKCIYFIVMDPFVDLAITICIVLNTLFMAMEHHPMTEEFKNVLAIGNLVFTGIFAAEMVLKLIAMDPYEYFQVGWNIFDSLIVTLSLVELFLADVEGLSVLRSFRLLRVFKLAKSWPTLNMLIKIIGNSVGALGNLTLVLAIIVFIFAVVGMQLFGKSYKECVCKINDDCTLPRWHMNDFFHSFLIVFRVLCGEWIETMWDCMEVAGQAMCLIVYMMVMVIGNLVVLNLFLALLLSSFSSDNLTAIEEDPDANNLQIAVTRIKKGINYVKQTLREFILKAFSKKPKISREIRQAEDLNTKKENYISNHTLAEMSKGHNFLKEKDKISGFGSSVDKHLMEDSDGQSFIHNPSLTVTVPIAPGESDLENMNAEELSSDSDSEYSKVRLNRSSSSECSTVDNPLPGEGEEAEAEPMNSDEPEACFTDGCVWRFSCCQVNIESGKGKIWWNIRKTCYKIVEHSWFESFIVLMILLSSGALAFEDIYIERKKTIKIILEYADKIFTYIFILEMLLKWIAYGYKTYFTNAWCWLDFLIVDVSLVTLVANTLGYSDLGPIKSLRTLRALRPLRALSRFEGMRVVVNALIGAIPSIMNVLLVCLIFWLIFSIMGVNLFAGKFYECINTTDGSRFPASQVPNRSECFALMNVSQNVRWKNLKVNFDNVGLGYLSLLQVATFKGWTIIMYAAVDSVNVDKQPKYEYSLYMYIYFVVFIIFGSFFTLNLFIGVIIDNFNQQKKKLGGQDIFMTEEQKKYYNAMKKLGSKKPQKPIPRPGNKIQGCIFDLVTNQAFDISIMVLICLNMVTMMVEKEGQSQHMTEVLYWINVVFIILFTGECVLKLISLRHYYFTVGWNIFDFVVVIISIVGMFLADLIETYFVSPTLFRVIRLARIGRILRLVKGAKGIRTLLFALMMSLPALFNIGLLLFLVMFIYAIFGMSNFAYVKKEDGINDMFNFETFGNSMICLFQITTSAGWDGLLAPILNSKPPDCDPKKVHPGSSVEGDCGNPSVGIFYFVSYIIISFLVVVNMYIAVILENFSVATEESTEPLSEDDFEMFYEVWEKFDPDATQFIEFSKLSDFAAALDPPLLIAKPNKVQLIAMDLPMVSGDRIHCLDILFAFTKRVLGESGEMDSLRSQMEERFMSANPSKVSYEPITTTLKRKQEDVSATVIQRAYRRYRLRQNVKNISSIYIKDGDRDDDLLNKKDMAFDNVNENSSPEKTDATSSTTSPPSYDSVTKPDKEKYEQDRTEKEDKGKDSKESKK

By IC50 is commonly meant the point on the concentration scale where inhibition reaches its midpoint. For `CC[C@H](C)[C@@H]1NC(=O)[C@@H]2CSSC[C@@H]3NC(=O)[C@H](C(C)C)NC(=O)[C@H](CC(C)C)NC(=O)[C@H](CC(N)=O)NC(=O)[C@@H]4CCCN4C(=O)[C@H](CCCNC(=N)N)NC(=O)[C@H](CSSC[C@H](NC(=O)[C@@H](N)CC(=O)O)C(=O)N[C@@H](CC(C)C)C(=O)NCC(=O)N[C@@H](Cc4ccccc4)C(=O)N[C@@H](CCSC)C(=O)N[C@@H](CCCNC(=N)N)C(=O)N[C@@H](CCCCN)C(=O)N2)NC(=O)[C@H](CSSC[C@@H](C(=O)N[C@@H](CCCCN)C(=O)N[C@@H](Cc2ccc(O)cc2)C(=O)N[C@H](C(=O)N[C@@H](Cc2cccc4ccccc24)C(N)=O)C(C)C)NC(=O)[C@H](Cc2c[nH]c4ccccc24)NC(=O)[C@H](CCCCN)NC(=O)[C@H](Cc2cnc[nH]2)NC(=O)[C@H]([C@@H](C)O)NC(=O)[C@H](CCCNC(=N)N)NC(=O)[C@H](CO)NC3=O)NC(=O)[C@H](CCCCN)NC(=O)[C@H](CC(=O)O)NC(=O)[C@H](CC(N)=O)NC(=O)[C@H](CC(=O)O)NC(=O)[C@@H]2CCCN2C1=O` (H-DCLGFMRKCIPDNDKCCRPNLVCSRTHKWCKYV[1Nal]-NH2; disulfide 2-17, 9-23, 16-30), the IC50 was 40 nM in assay [1], over 5000 nM in assay [2], 5 nM in assay [3] and 1800 nM in assay [4].

For `CC[C@H](C)[C@@H]1NC(=O)[C@@H]2CSSC[C@@H]3NC(=O)[C@H](C(C)C)NC(=O)[C@H](CC(C)C)NC(=O)[C@H](CC(N)=O)NC(=O)[C@@H]4CCCN4C(=O)[C@H](Cc4ccccn4)NC(=O)[C@H](CSSC[C@H](NC(=O)[C@@H](N)CC(=O)O)C(=O)N[C@@H](CC(C)C)C(=O)NCC(=O)N[C@@H](Cc4ccccc4)C(=O)N[C@@H](CCSC)C(=O)N[C@@H](CCCNC(=N)N)C(=O)N[C@@H](CCCCN)C(=O)N2)NC(=O)[C@H](CSSC[C@@H](C(=O)N[C@@H](CCCCN)C(=O)N[C@@H](Cc2ccc(O)cc2)C(=O)N[C@H](C(=O)N[C@@H](Cc2ccccc2)C(N)=O)C(C)C)NC(=O)[C@H](Cc2c[nH]c4ccccc24)NC(=O)[C@H](CCCCN)NC(=O)[C@H](Cc2cnc[nH]2)NC(=O)[C@H]([C@@H](C)O)NC(=O)[C@H](CCCNC(=N)N)NC(=O)[C@H](CO)NC3=O)NC(=O)[C@H](CCCCN)NC(=O)[C@H](CC(=O)O)NC(=O)[C@H](CC(N)=O)NC(=O)[C@H](CC(=O)O)NC(=O)[C@@H]2CCCN2C1=O` (H-DCLGFMRKCIPDNDKCC[2Pal]PNLVCSRTHKWCKYVF-NH2; disulfide 2-17, 9-23, 16-30), the IC50 in assay [1] was 300 nM; in assay [2], over 5000 nM; in assay [3], 4 nM; in assay [4] it was 13100 nM.

For the molecule `CC[C@H](C)[C@@H]1NC(=O)[C@@H]2CSSC[C@@H]3NC(=O)[C@H](C(C)C)NC(=O)[C@H](CC(C)C)NC(=O)[C@H](CC(N)=O)NC(=O)[C@@H]4CCCN4C(=O)[C@H](CCCCN)NC(=O)[C@H](CSSC[C@H](NC(=O)[C@@H](N)CC(=O)O)C(=O)N[C@@H](CC(C)C)C(=O)NCC(=O)N[C@@H](Cc4ccccc4)C(=O)N[C@@H](CCSC)C(=O)N[C@@H](CCCNC(=N)N)C(=O)N[C@@H](CCCCN)C(=O)N2)NC(=O)[C@H](CSSC[C@@H](C(=O)N[C@@H](CCCCN)C(=O)N[C@@H](Cc2ccc(O)cc2)C(=O)N[C@H](C(=O)N[C@@H](Cc2ccccc2)C(N)=O)C(C)C)NC(=O)[C@H](Cc2c[nH]c4ccccc24)NC(=O)[C@H](CCCCN)NC(=O)[C@H](Cc2cnc[nH]2)NC(=O)[C@H]([C@@H](C)O)NC(=O)[C@H](CCCNC(=N)N)NC(=O)[C@H](CO)NC3=O)NC(=O)[C@H](CCCCN)NC(=O)[C@H](CC(=O)O)NC(=O)[C@H](CC(N)=O)NC(=O)[C@H](CC(=O)O)NC(=O)[C@@H]2CCCN2C1=O` (H-DCLGFMRKCIPDNDKCCKPNLVCSRTHKWCKYVF-NH2; disulfide 2-17, 9-23, 16-30), the IC50 was 360 nM in assay [1], over 5000 nM in assay [2], 1.6 nM in assay [3] and 15900 nM in assay [4].

On to `CC[C@H](C)[C@@H]1NC(=O)[C@@H]2CSSC[C@@H]3NC(=O)[C@H](Cc4c[nH]c5ccccc45)NC(=O)[C@H](CC(C)C)NC(=O)[C@H](CC(N)=O)NC(=O)[C@@H]4CCCN4C(=O)[C@H](CCCNC(=N)N)NC(=O)[C@H](CSSC[C@H](NC(=O)[C@@H](N)CC(=O)O)C(=O)N[C@@H](CC(C)C)C(=O)NCC(=O)N[C@@H](Cc4ccccc4)C(=O)N[C@@H](CCSC)C(=O)N[C@@H](CCCNC(=N)N)C(=O)N[C@@H](CCCCN)C(=O)N2)NC(=O)[C@H](CSSC[C@@H](C(=O)N[C@@H](CCCCN)C(=O)N[C@@H](Cc2ccc(O)cc2)C(=O)N[C@H](C(=O)N[C@@H](Cc2ccccc2)C(N)=O)C(C)C)NC(=O)[C@H](Cc2c[nH]c4ccccc24)NC(=O)[C@H](CCCCN)NC(=O)[C@H](Cc2cnc[nH]2)NC(=O)[C@H]([C@@H](C)O)NC(=O)[C@H](CCCNC(=N)N)NC(=O)[C@H](CO)NC3=O)NC(=O)[C@H](CCCCN)NC(=O)[C@H](CC(=O)O)NC(=O)[C@H](CC(N)=O)NC(=O)[C@H](CC(=O)O)NC(=O)[C@@H]2CCCN2C1=O` (H-DCLGFMRKCIPDNDKCCRPNLWCSRTHKWCKYVF-NH2; disulfide 2-17, 9-23, 16-30), for which the IC50 in assay [1] is 60 nM; in assay [2], over 5000 nM; in assay [3], 42 nM; in assay [4], 3200 nM.

For the molecule `CSCC[C@@H]1NC(=O)[C@H](Cc2ccccc2)NC(=O)CNC(=O)[C@H](CC(C)C)NC(=O)[C@@H](NC(=O)[C@@H](N)CC(=O)O)CSSC[C@@H]2NC(=O)[C@@H]3CSSC[C@@H](C(=O)N[C@@H](CCCCN)C(=O)N[C@@H](Cc4ccc(O)cc4)C(=O)N[C@H](C(=O)N[C@@H](Cc4ccccc4)C(N)=O)C(C)C)NC(=O)[C@H](Cc4c[nH]c5ccccc45)NC(=O)[C@H](CCCCN)NC(=O)[C@H](Cc4cnc[nH]4)NC(=O)[C@H]([C@@H](C)O)NC(=O)[C@H](CCCNC(=N)N)NC(=O)[C@H](CO)NC(=O)[C@H](CSSC[C@H](NC(=O)[C@H](CCCCN)NC(=O)[C@H](CCCNC(=N)N)NC1=O)C(=O)N[C@@H](CC(N)=O)C(=O)N1CCC[C@H]1C(=O)N[C@@H](CC(=O)O)C(=O)N[C@@H](CC(N)=O)C(=O)N[C@@H](CC(=O)O)C(=O)N[C@@H](CCCCN)C(=O)N3)NC(=O)[C@H](C(C)C)NC(=O)[C@H](CC(C)C)NC(=O)[C@H](CC(N)=O)NC(=O)[C@@H]1CCCN1C(=O)[C@H](CCCNC(=N)N)NC2=O` (H-DCLGFMRKCNPDNDKCCRPNLVCSRTHKWCKYVF-NH2; disulfide 2-17, 9-23, 16-30), the IC50 in assay [1] was 330 nM; in assay [2], over 5000 nM; in assay [3] it was 1.9 nM; in assay [4], over 10000 nM.

Consider `CC[C@H](C)[C@@H]1NC(=O)[C@@H]2CSSC[C@@H]3NC(=O)[C@H](C(C)C)NC(=O)[C@H](CC(C)C)NC(=O)[C@H](CC(N)=O)NC(=O)[C@@H]4CCCN4C(=O)[C@H](Cc4cc5ccccc5[nH]4)NC(=O)[C@H](CSSC[C@H](NC(=O)[C@@H](N)CC(=O)O)C(=O)N[C@@H](CC(C)C)C(=O)NCC(=O)N[C@@H](Cc4ccccc4)C(=O)N[C@@H](CCSC)C(=O)N[C@@H](CCCNC(=N)N)C(=O)N[C@@H](CCCCN)C(=O)N2)NC(=O)[C@H](CSSC[C@@H](C(=O)N[C@@H](CCCCN)C(=O)N[C@@H](Cc2ccc(O)cc2)C(=O)N[C@H](C(=O)N[C@@H](Cc2ccccc2)C(N)=O)C(C)C)NC(=O)[C@H](Cc2c[nH]c4ccccc24)NC(=O)[C@H](CCCCN)NC(=O)[C@H](Cc2cnc[nH]2)NC(=O)[C@H]([C@@H](C)O)NC(=O)[C@H](CCCNC(=N)N)NC(=O)[C@H](CO)NC3=O)NC(=O)[C@H](CCCCN)NC(=O)[C@H](CC(=O)O)NC(=O)[C@H](CC(N)=O)NC(=O)[C@H](CC(=O)O)NC(=O)[C@@H]2CCCN2C1=O` (H-DCLGFMRKCIPDNDKCC[Ala(indol-2-yl)]PNLVCSRTHKWCKYVF-NH2; disulfide 2-17, 9-23, 16-30), for which the IC50 in assay [1] is 180 nM; in assay [2], over 5000 nM; in assay [3], 18 nM; in assay [4] it was over 10000 nM.

For the molecule `CC[C@H](C)[C@@H]1NC(=O)[C@@H]2CSSC[C@@H]3NC(=O)[C@H](C(C)C)NC(=O)[C@H](CC(C)C)NC(=O)[C@H](CC(N)=O)NC(=O)[C@@H]4CCCN4C(=O)[C@H](CCCNC(N)=O)NC(=O)[C@H](CSSC[C@H](NC(=O)[C@@H](N)CC(=O)O)C(=O)N[C@@H](CC(C)C)C(=O)NCC(=O)N[C@@H](Cc4ccccc4)C(=O)N[C@@H](CCSC)C(=O)N[C@@H](CCCNC(=N)N)C(=O)N[C@@H](CCCCN)C(=O)N2)NC(=O)[C@H](CSSC[C@@H](C(=O)N[C@@H](CCCCN)C(=O)N[C@@H](Cc2ccc(O)cc2)C(=O)N[C@H](C(=O)N[C@@H](Cc2ccccc2)C(N)=O)C(C)C)NC(=O)[C@H](Cc2c[nH]c4ccccc24)NC(=O)[C@H](CCCCN)NC(=O)[C@H](Cc2cnc[nH]2)NC(=O)[C@H]([C@@H](C)O)NC(=O)[C@H](CCCNC(=N)N)NC(=O)[C@H](CO)NC3=O)NC(=O)[C@H](CCCCN)NC(=O)[C@H](CC(=O)O)NC(=O)[C@H](CC(N)=O)NC(=O)[C@H](CC(=O)O)NC(=O)[C@@H]2CCCN2C1=O`, the IC50 in assay [1] is 180 nM; in assay [2], over 5000 nM; in assay [3] it was 1.9 nM; in assay [4], over 10000 nM.
